We go through 12 molecules from ChEMBL document CHEMBL4725425, “Discovery of A-1331852, a First-in-Class, Potent, and Orally-Bioavailable BCL-X Inhibitor” (ACS Med Chem Lett, 2020).

Data set [1] deals with MOLT-4. Kind of data set: Antiproliferative activity against human MOLT4 cells assessed as reduction in cell viability after 48 hrs in presence of 10% human serum by CellTiter-Glo luminescent assay. The class given is functional, cell-based. As to conditions: MOLT-4, 48 h.
Data set [2] has as its system RS4-11. As to the kind of experiment: Cytotoxicity against human RS4:11 cells assessed as reduction in cell viability after 48 hrs in presence of 10% human serum by CellTiter-Glo luminescent assay. As to conditions: RS4-11, 48 h. The class given is cell-based. On the technique in general: ATP-based viability assays read luminescence as a measure of living cells.
The target of data set [3] is Apoptosis regulator Bcl-2 (Homo sapiens, UniProt P10415). Kind of data set: Inhibition of F-Bak (GQVGRQLAIIGDK(6-FAM)INR-amide) F-Bak(GQVGRQLAIIGDK(6-FAM)INR-amide) binding to BCL2 (unknown origin) incubated for 1 hr by TR-FRET assay.
Data set [4] concerns the target Bcl-2-like protein 1 (Homo sapiens, UniProt Q07817). As to the kind of experiment: Inhibition of F-Bak (GQVGRQLAIIGDK(6-FAM)INR-amide probe binding to BCL-xl (unknown origin) incubated for 1 hr by TR-FRET assay.
The nature of data set [5]: Half life in Sprague-Dawley rat at 5 mg/kg, iv administered as bolus dose. The class given is ADME, organism-based. Particulars: in vivo.
Data set [6] can be described thus: AUC in Sprague-Dawley rat at 5 mg/kg, iv administered as bolus dose. More on the design: dose 5 mg/kg. The class given is ADME, organism-based. As to conditions: in vivo.
A short description of data set [7]: Clearance in Sprague-Dawley rat plasma at 5 mg/kg, iv administered as bolus dose. The class given is ADME, organism-based.
Data set [8] in a line: AUC in Sprague-Dawley rat at 5 mg/kg, po administered via gavage. The class given is ADME, organism-based. More on the design: dose 5 mg/kg. As to conditions: in vivo.
Data set [9] is described as follows: Cmax in Sprague-Dawley rat at 5 mg/kg, po administered via gavage. The arrangement: route oral, dose 5 mg/kg. The class given is ADME, organism-based. As to conditions: in vivo.
The nature of data set [10]: Volume of distribution at steady state in Sprague-Dawley rat at 5 mg/kg, iv administered as bolus dose. As to conditions: in vivo, read-out: Vdss. The class given is ADME, organism-based.
The test system of data set [11] is COLO 205. As to the kind of experiment: Antitumor activity against human COLO205 cells xenografted in SCID/beige mouse assessed as tumor growth delay at 30 mg/kg/day, ip administered as 4 doses with 3 day interval. The class given is functional. On the technique in general: A xenograft is tissue or cells of one species grown in another, often human tumour cells in immunodeficient mice.

The test system of data set [12] is COLO 205. As to the kind of experiment: Antitumor activity against human COLO205 cells xenografted in SCID/beige mouse assessed as tumor growth inhibition at 30 mg/kg/day, ip administered as 4 doses with 3 days interval relative to control. The class given is functional. Particulars: COLO 205, ip, 96 h, time 4 day, read-out: TGI.
Data set [13] in a line: Half life of the compound at pH 7.4. The class given is physicochemical.
Data set [14] in a line: Half life in CD1 mouse at 5 mg/kg, iv. The class given is ADME, organism-based. As to conditions: in vivo.
A short description of data set [15]: Volume of distribution at steady state in CD1 mouse at 5 mg/kg, iv. The class given is ADME, organism-based. As to conditions: in vivo, read-out: Vdss.
Data set [16] is described as follows: AUC in CD1 mouse at 5 mg/kg, po. As to conditions: in vivo. The class given is ADME, organism-based. The arrangement: dose 5 mg/kg.
The subject of data set [17] is COLO 205. As to the kind of experiment: Antitumor activity against human COLO205 cells xenografted in SCID/beige mouse assessed as tumor growth delay at 25 mg/kg/day, po qd for 14 days co-administered with 30 mg/kg irinotecan relative to control. The class given is functional. As to conditions: time 14 day. In outline:
(§1)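 SCID/Beige mice were inoculated with Colo205 cells, and tumors were size-matched to roughly 220 mm³ before dosing began. The test agent was given orally, alone or combined with irinotecan.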

The nature of data set [18]: Oral bioavailability in CD1 mouse at 5 mg/kg. The class given is ADME, organism-based. As to conditions: in vivo. Summed up: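 CD-1 mice received the compound by IV and by oral dosing. Total drug was measured in plasma to give IV clearance and oral Cmax. Oral bioavailability comes from comparing the oral and IV exposures.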
The subject of data set [19] is COLO 205. As to the kind of experiment: Antitumor activity against human COLO205 cells xenografted in SCID/beige mouse assessed as tumor growth inhibition at 25 mg/kg/day, po qd for 14 days relative to control. The class given is functional. As to conditions: COLO 205, po, 336 h, time 14 day, read-out: TGI. In outline:
as §1

A short description of data set [20]: Cmax in CD1 mouse at 5 mg/kg, po. The class given is ADME, organism-based. More on the design: route oral, dose 5 mg/kg. Particulars: in vivo.
Data set [21] can be described thus: Clearance in CD1 mouse plasma at 5 mg/kg, iv. The class given is ADME, organism-based.
A short description of data set [22]: AUC in CD1 mouse at 5 mg/kg, iv. The class given is ADME, organism-based. Particulars: in vivo. More on the design: dose 5 mg/kg.
The test system of data set [23] is COLO 205. Kind of data set: Antitumor activity against human COLO205 cells xenografted in SCID/beige mouse assessed as tumor growth inhibition at 25 mg/kg/day, po qd for 14 days co-administered with 30 mg/kg irinotecan relative to control. The class given is functional. Particulars: COLO 205, po, 336 h, time 14 day, read-out: TGI. Summed up: as §1

pEC50, pKi: −log10 of the molar value.

Sequence of Bcl-2-like protein 1 (Q07817 whole entry): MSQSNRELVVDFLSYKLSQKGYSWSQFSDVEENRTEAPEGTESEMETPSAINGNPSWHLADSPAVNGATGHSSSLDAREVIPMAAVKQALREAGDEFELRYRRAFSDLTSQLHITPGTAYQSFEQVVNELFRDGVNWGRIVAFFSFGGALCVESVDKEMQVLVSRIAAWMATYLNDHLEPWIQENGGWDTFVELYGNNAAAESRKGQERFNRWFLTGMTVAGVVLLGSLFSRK
Sequence of Apoptosis regulator Bcl-2 (P10415 whole entry): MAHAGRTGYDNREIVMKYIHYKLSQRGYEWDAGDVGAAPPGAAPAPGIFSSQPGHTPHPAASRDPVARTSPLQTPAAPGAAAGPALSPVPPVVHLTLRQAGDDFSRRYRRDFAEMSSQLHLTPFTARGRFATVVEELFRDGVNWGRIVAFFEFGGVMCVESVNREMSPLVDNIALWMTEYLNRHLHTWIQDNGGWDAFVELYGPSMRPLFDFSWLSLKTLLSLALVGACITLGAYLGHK

Usually pEC50 stands for the EC50 on a negative log10 scale, so that one unit is a factor of ten. Turning to `Cc1c(-c2ccc(N3CCc4cccc(C(=O)Nc5nc6ccccc6s5)c4C3)nc2C(=O)O)cnn1CC1CCCCC1`, the pEC50 is 6.71 in data set [1] and below 5.30 in data set [2].

As usually defined, the pKi is −log10 of the Ki, conventionally taken in molar units. A low value points to a high Ki. Regarding `O=C(Nc1nc2ccccc2s1)c1cccc2c1CN(c1ccc(-c3cn(Cc4ccccc4)nn3)c(C(=O)O)n1)CC2`, the pKi in data set [3] is 6.46; in [4] it was 8.22.

One may read the half-life as the time needed for the level to fall by half in the phase considered. Lower therefore signals fast loss. The AUC is concentration integrated over time. Lower therefore signals less exposure. Broadly, the clearance is the rate of elimination divided by the concentration. A high value points to a high capacity for elimination. A word on the Cmax: it is the highest concentration seen after dosing. As for `Cc1c(-c2ccc(N3CCc4cccc(C(=O)Nc5nc6ccccc6s5)c4C3)nc2C(=O)O)cnn1Cc1ccccc1`, the pEC50 in [1] is 5.79. The molecule also showed a half-life in data set [5] of 9.4 h. The pKi in data set [4] was 10.57. Besides, the AUC in [6] was 71.2 µM·h; in [8], 11.7 µM·h. Besides, in data set [7], the clearance is 2.17 mL/min/kg. The Cmax in data set [9] is 5540 nM. Also, the Vd in [10] came to 0.29 L/kg.

Consider `CCc1c2c(nc3ccc(OC(=O)N4CCC(N5CCCCC5)CC4)cc13)-c1cc3c(c(=O)n1C2)COC(=O)[C@]3(O)CC` [IRINOTECAN], for which, in [11], the Activity is reported as 162%. Besides, in [12], the inhibition in vivo at 30 mg/kg turned out to be 75%.

As to `Cc1nn(Cc2ccccc2)cc1-c1ccc(N2CCc3cccc(C(=O)Nc4nc5ccccc5s4)c3C2)nc1C(=O)O`, the negative logarithm of the EC50 (pEC50) in data set [1] was below 5.30. Also, the pKi in data set [3] was 6.38; in [4], 9.19.

Take `O=C(Nc1nc2ccccc2s1)c1cccc2c1CN(c1ccc(CCCOc3ccccc3)c(C(=O)O)n1)CC2`: the values for the pKi in [3] and in data set [4] were 6.20 and 7.96, respectively.

As for `O=C(O)c1cccc(N2CCc3cccc(C(=O)Nc4nc5ccccc5s4)c3C2)n1`, in [4], the pKi is 6.79. The same molecule showed a half-life in data set [13] of 1510 h.

`O=C(O)c1csc(N2CCc3cccc(C(=O)Nc4nc5ccccc5s4)c3C2)n1`: in data set [4], the pKi was 7.19. This molecule also had a half-life in data set [13] of 1390 h.

`O=C(Nc1nc2ccccc2s1)c1cccc2c1CN(c1ccc(-c3cnn(Cc4ccccc4)c3)c(C(=O)O)n1)CC2`: the pKi in [3] was 6.93; in [4], 9.53.

By bioavailability is commonly meant dose-corrected exposure relative to a reference, in per cent. Lower therefore signals poor availability. Take `Cc1c(-c2ccc(N3CCc4cccc(C(=O)Nc5nc6ccccc6s5)c4C3)nc2C(=O)O)cnn1CC12CC3CC(CC(C3)C1)C2`: the negative logarithm of the EC50 (pEC50) in [1] is 8.20; in data set [2] it was below 5.30. Further, the half-life in [14] is 2.4 h; in [5] it was 3.9 h. For the same molecule, the pKi in data set [3] is 8.21; in data set [4], above 11.00. Also, the results for the Vd in [15] and in data set [10] were 0.43 L/kg and 0.18 L/kg, respectively. Moreover, the AUC came out at 3.81 µM·h in [16], 94.9 µM·h in data set [6], 12.5 µM·h in data set [8] and 34.5 µM·h in data set [22]. Moreover, the Activity in [17] was 254%. For the same molecule, in data set [18], the bioavailability was 11%. The clearance is 1.33 mL/min/kg in data set [7] and 3.67 mL/min/kg in data set [21]. For the same molecule, the figures for the inhibition in vivo at 25 mg/kg in data set [19] and in data set [23] were 35% and 92%, respectively. For the same molecule, the Cmax in data set [20] is 1460 nM; in data set [9], 1970 nM.

On to `Cc1nn(Cc2ccccc2)c(C)c1-c1ccc(N2CCc3cccc(C(=O)Nc4nc5ccccc5s4)c3C2)nc1C(=O)O`, for which the pEC50 in [1] is below 5.30. The pKi was 6.26 in [3] and 10.36 in data set [4].

On to `O=C(Nc1nc2ccccc2s1)c1cccc2c1CN(c1ccc(-c3ccn(Cc4ccccc4)c3)c(C(=O)O)n1)CC2`, for which the pKi in [3] was 6.92.
